High-throughput results: PubChem, several laboratories
HNF4A DNA FP = change in binding of human HNF4 alpha to DNA; P41235; HNF4a-FITC DNA binding, fluorescence polarization, 1 h; activity change, % at 10 µM; 360,000 tested, 0.3% active; AID 1224865; in the data active = activity change above about 30%, passing the limit was not always enough
CSN inh = inhibitors of human CSN-mediated cullin deneddylation | Q92905 | Purified CSN, SCF-Nedd8-OG deneddylation, fluorescence polarization | inhibition, % at 12.5 µM | 360,000 tested, 0.38% active;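 active = pattern-corrected inhibition above about 35%, with an unprinted fluorescence ratio check between 0.5 and 1.5, limit read from the data, passing the limit was not always enough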;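 note: 0% = enzyme with substrate and 100% = substrate without enzyme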
Target sequence (Q92905 whole entry, looked up, one chain of several): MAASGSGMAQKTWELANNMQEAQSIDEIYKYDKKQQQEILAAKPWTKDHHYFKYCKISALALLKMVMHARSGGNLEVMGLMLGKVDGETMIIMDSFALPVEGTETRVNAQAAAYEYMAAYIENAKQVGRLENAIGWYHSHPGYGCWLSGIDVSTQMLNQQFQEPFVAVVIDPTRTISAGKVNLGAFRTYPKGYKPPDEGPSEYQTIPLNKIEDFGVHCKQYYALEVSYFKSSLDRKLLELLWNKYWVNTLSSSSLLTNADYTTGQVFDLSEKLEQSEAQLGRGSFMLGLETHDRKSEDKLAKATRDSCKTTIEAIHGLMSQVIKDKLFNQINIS
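Detection – fluorescence polarization · System – HEK293T-derived human Csn5 enzyme · Controls – substrate-only high control, full reaction low control · Timing – 90 min, room temperature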
TPT1 inh = inhibitors of Candida albicans tRNA 2'-phosphotransferase TPT1. AID 1962. inhibition, % at 5 µM. recombinant caTPT1, FP RNA substrate dephosphorylation. 300,000 tested, 0.81% active;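 active = inhibition above the mean of all tested compounds plus 3 SD, set per screening campaign, cut at about 24% in these data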;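 note: plate controls were DMSO alone for no effect and ferristatin control at 100 nM for full effect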
Rpn11 inh = blocks the human proteasome subunit Rpn11 | O00487 | human 26S proteasome, Ub4-pepOG fluorescence polarization; 20S core pre-blocked with epoxomicin | inhibition, % at 20 µM | 360,000 tested, 0.59% active;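 active = inhibition at 20 µM, scaled to each plate's controls, above about 33%, limit read from the data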
aDG glyco up = alpha-DG glycosylation activation; Pro5-aDG cells, alpha-DG glycosylation AlphaScreen (IIH6); 0% Pro5, 100% B10-LARGE cell signal; activation, % at 10 µM; 360,000 tested, 0.22% active; AID 624168;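 active = activation of at least 8% versus controls, or a plate z-score of at least 8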;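 note: Pro5 are CHO cells carrying HIG-tagged alpha-DG that lacks glycosylation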
Xi reactivation = reactivates the inactive X chromosome in mouse fibroblasts. AID 743238. 360,000 tested, 0.055% active. activation, % at 7.58 µM. XiGFP mouse fibroblasts, % GFP-positive cells imaging, 3 d; cells co-treated with 5-aza-dC sensitizer; scaled so ellipticine positive control = 100%;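 active = mean normalized replicate activation at least 10% and every replicate at or above 10%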;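 note: 0% = median of on-plate neutral control wells and 100% = ellipticine 6 µM median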
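Assay system: SV40-immortalized XiGFP fibroblast cells, line 68-5-11; buffer or medium: DMEM plus 5-aza-dC sensitizer; compound: one concentration, pinned; timing: compounds 3 days, fix/stain 15 min at room temperature; benchmarks: positive control ellipticine, 6 µM final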
Numbers without * were called inactive. Hits are enriched below; roughly 1.3% of the tested compounds scored in any of these assays.

Screening N#Cc1c(-c2ccccc2F)cc(C2CC2)nc1SCC(=O)c1cccs1 returned HNF4A DNA FP 3, CSN inh -10, TPT1 inh 12, Rpn11 inh 0, aDG glyco up 1 and Xi reactivation 60*.
For Cc1noc(C)c1NC(=O)N[C@@H]1C=C[C@H](CC(=O)NCc2ccc(Cl)c(Cl)c2)O[C@@H]1CO the results were Xi reactivation 0.
Screening CCC(CO)Oc1cc(NCc2ccc(C(C)(C)C)cc2)c2ncn(C(C)C)c2c1 (stereo unspecified) returned HNF4A DNA FP 0, CSN inh -1, Rpn11 inh -1, aDG glyco up 5.2* and Xi reactivation 0.
For O=C(NCc1ccc(OC(F)(F)F)cc1)c1cccc2c1C(=O)c1ccc(N3CCCC3)cc1S2(=O)=O the results were HNF4A DNA FP 99, CSN inh 85*, aDG glyco up 0 and Xi reactivation 0.
For CCOc1ccc2nc(SCC(=O)NNC(=O)c3ccco3)c(C)cc2c1 the results were HNF4A DNA FP 5, CSN inh 0, TPT1 inh 1, Rpn11 inh -4, aDG glyco up 0 and Xi reactivation 0.
Screening CC(=O)Nc1ccc(S(=O)(=O)Nc2nc3ccccc3nc2Nc2ccc(C(=O)O)c(O)c2)cc1 returned HNF4A DNA FP -30, CSN inh 52, Rpn11 inh -51, aDG glyco up 0 and Xi reactivation 0.
COc1ccc2c(C)cc(SCC(=O)Nc3nsc(-c4ccc(C)cc4)n3)nc2c1 was read as HNF4A DNA FP -2, CSN inh 7, TPT1 inh -3, Rpn11 inh -1, aDG glyco up 0 and Xi reactivation 0.
O=C(O)C1=CC(=C(c2ccc(O)c(C(=O)O)c2)c2ccc(O)c(C(=O)O)c2)C=CC1=O was read as TPT1 inh 101*.
For COc1cccc(=O)c2c(C)n(CC(=O)c3ccccc3)c(C)c12 the results were HNF4A DNA FP -20, CSN inh 7, TPT1 inh 30*, Rpn11 inh 16, aDG glyco up 0 and Xi reactivation 0.
O=C(C[C@@H]1CC[C@@H](NC(=O)NC2CCCCC2)[C@@H](CO)O1)NCc1ccc(Cl)cc1 was read as Xi reactivation -1.
For COc1ccc(-c2csc(Nc3ccc(S(N)(=O)=O)cc3)n2)cc1 the results were HNF4A DNA FP 6, CSN inh 4, TPT1 inh 2, Rpn11 inh 7 and aDG glyco up 1.
For O=C(Nc1ccc(Cl)c([N+](=O)[O-])c1)c1ccc(NCCCN2CCOCC2)c([N+](=O)[O-])c1 the results were HNF4A DNA FP 30, CSN inh 5, TPT1 inh 16, Rpn11 inh 54* and aDG glyco up -1.
Screening CCOC(=O)C1=C(C)N=c2sc(=Cc3ccc(OCC(=O)O)cc3)c(=O)n2C1c1ccc(SC)cc1 (stereo unspecified) returned HNF4A DNA FP 6, CSN inh 38*, Rpn11 inh 45*, aDG glyco up 0 and Xi reactivation 0.
For Cc1c(-c2ccc(F)cc2)nc(N)c(C#N)c1-c1ccco1 the results were HNF4A DNA FP 39*, CSN inh 17, TPT1 inh 15 and aDG glyco up 3.
For C=CC(=O)Nc1cccc(Oc2ccnc3[nH]ccc23)c1 the results were HNF4A DNA FP 174, CSN inh 122*, Rpn11 inh 95* and aDG glyco up 0.
O=C(NCC[C@H]1CC[C@@H](NC(=O)C2CCCC2)[C@@H](CO)O1)c1ccc(F)cc1 was read as Xi reactivation 0.
Screening COc1ccc(S(=O)(=O)N(C)C[C@H]2OCCCC[C@H](C)Oc3ccc(NS(=O)(=O)c4ccc(C)cc4)cc3C(=O)N([C@@H](C)CO)C[C@@H]2C)cc1 returned Xi reactivation 0.
Screening CCOc1cc2c(C#N)c(N3CCNCC3)nc(N)c2c(N)n1 returned HNF4A DNA FP 3, CSN inh -16, TPT1 inh 0, Rpn11 inh 11 and aDG glyco up 0.
For CN1[C@@H]2c3ccc(-c4cncnc4)c(=O)n3C[C@@H]2[C@@H](CO)[C@@H]1C(=O)N1CCc2ccccc2C1 the results were Xi reactivation 0.
`CCOc1ccc(/C=C2/C(=O)N(c3ccc(OC)cc3)C(=S)N2CC(=O)OC)cc1OCC` gave HNF4A DNA FP 47*, CSN inh 72, TPT1 inh 20 and aDG glyco up 0.
`CCCN1C[C@@H](C)[C@H](OC)CN(C)C(=O)c2ccc(NC(=O)c3cccc(OC)c3)cc2OC[C@H]1C` gave Xi reactivation 0.
For CCN1CCS/C1=C\C=C\C1=[N+](CC)CCS1 the results were HNF4A DNA FP 13, CSN inh 4, Rpn11 inh 13, aDG glyco up 0 and Xi reactivation 0.
For CC[C@H](C)/C=C/C1=CC2=C(Cl)C(=O)[C@@]3(C)OC(=O)C(C(=O)[C@H](C)[C@@H](C)O)=C3C2=CO1 the results were HNF4A DNA FP 1, CSN inh 49*, TPT1 inh 1, Rpn11 inh -8 and aDG glyco up 0.
For Cc1ccc(-c2nc3ncccn3c2Nc2ccc3c(c2)OCCO3)o1 the results were HNF4A DNA FP 38*, CSN inh -2, TPT1 inh -2, Rpn11 inh 2 and aDG glyco up 0.
COc1ccccc1Sc1nc(-c2ccccn2)ncc1OC was read as HNF4A DNA FP -3, CSN inh -5, TPT1 inh 7, Rpn11 inh 1, aDG glyco up 4 and Xi reactivation 0.
Screening CC(C)(C)OC(=O)NCCCCCc1cn([C@@H](CO)C(=O)NCCCCCCCCCCC(=O)N2CCN(C(=O)OC(C)(C)C)CC2)nn1 returned HNF4A DNA FP -2, CSN inh -10, TPT1 inh -4, Rpn11 inh 2, aDG glyco up 5.8* and Xi reactivation 0.
Screening NCC12CC3CC(C1)CC(c1ccc(Br)cc1)(C3)C2 returned HNF4A DNA FP 4, CSN inh 2, TPT1 inh 2, Rpn11 inh -6, aDG glyco up 0 and Xi reactivation 0.
Screening COc1ccc(-c2ccc(-c3noc(-c4ccccc4OC)n3)c(OC)n2)cc1 returned HNF4A DNA FP 44*, CSN inh -2, TPT1 inh 12, Rpn11 inh 23 and aDG glyco up 0.
